# Residue numbers refer to the chain shown, from its start.
# Tests used:
# SW480 cell line = assay: MTT antiproliferative assay, SW480 cell line; type: cell-based, human; conditions: for inhibition of SW480 cells compared with the CVB-D group: 10 μM, CVB-D 12 μM
# How it was run: (§1)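 MTT assay. Cells were grown in DMEM with 10% FBS and 1% penicillin/streptomycin at 37 °C, 5% CO2, then seeded at 5 × 10^3 to 6 × 10^3 cells/mL in 96-well plates. Screening was at 10 μM, with CVB-D (12 μM) as positive control and curcumin as comparator. The dose range was 0–8 μM in 1 μM steps. Solvent-only wells served as controls. Read-out was absorbance of DMSO-dissolved formazan. Data are mean ± SD, n ≥ 3.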
# CT26 cell line = assay: MTT antiproliferative assay, CT26 cell line; type: cell-based, mouse
# How it was run: as §1
# PINK1 [1] = assay: Western blot, PINK1 expression in CT26 cells; type: cell-based, mouse; conditions: CT26, 8 μM vs control
# How it was run: (§2)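 Western blot. SW480 or CT26 cells were seeded at 3 × 10^5 to 5 × 10^5/mL, allowed to adhere, then exposed to 0 (control) or 8 μM test compound for 24 h. Lysate protein was quantified by BCA and equalised, boiled, separated by SDS-PAGE, transferred to PVDF and detected with peroxidase labeling. Data are mean ± SD, at least three independent replicates, analysed by one-way ANOVA or t test.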
# RKO cell line = assay: MTT antiproliferative assay, RKO cell line; type: cell-based, human; conditions: NCM460 vs RKO
# How it was run: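 Selectivity index is the IC50 in normal colon epithelial NCM460 cells divided by the IC50 in the colorectal cancer line. Both IC50s come from MTT viability assays: solvent-treated controls, formazan dissolved in DMSO, absorbance read-out, at least three independent replicates.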
# RAW264.7 cell line = assay: MTT cytotoxicity, RAW264.7 cell line; type: cell-based, mouse; conditions: 0 to 8 μM, all concentrations
# How it was run: (§3)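 Viability of THP-1 (human monocytic) and RAW264.7 (mouse macrophage) cells was measured by MTT. Cells were grown in DMEM with 10% FBS at 37 °C, 5% CO2, then seeded at 5 × 10^3 to 6 × 10^3 cells/mL. Test compound was given at 0–8 μM alongside an equal-volume solvent control. Read-out was absorbance after DMSO solubilisation of formazan. Data are mean ± SD from at least three independent experiments.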
# SHP-2 [2] = biological target: T1, SHP-2 (Homo sapiens, UniProt Q06124); assay: Western blot, SHP-2 in human TME; type: cell-based; conditions: SW480 cocultured with THP-1
# T1 sequence (Q06124 1-593): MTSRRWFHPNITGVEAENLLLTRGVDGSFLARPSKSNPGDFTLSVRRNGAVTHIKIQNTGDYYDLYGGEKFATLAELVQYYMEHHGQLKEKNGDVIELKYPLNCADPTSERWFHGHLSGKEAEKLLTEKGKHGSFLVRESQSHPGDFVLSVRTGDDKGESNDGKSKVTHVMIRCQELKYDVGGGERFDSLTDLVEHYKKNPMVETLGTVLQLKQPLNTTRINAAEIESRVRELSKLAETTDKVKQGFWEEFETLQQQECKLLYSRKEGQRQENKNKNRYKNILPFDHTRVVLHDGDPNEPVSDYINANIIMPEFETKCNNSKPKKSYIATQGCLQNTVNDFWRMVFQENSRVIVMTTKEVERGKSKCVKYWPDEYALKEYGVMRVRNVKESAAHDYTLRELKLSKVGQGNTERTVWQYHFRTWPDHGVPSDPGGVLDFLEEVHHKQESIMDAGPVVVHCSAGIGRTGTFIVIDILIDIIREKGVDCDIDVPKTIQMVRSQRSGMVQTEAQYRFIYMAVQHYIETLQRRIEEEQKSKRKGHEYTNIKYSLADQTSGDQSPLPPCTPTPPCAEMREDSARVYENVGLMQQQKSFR
# How it was run: (§4)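 Western blot in tumour–macrophage cocultures: SW480 with THP-1 (human) and CT26 with RAW264.7 (mouse). Coculture drives the macrophages toward a cancer-promoting phenotype, after which test compound is applied. Protein was quantified by BCA, separated by SDS-PAGE, transferred to PVDF and detected with peroxidase labeling. Comparisons were against both the control and the untreated coculture. Data are mean ± SD, n ≥ 3.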
# [3] = system: chemokine receptors, CC and CXC chemokine subfamilies; assay: Chemokine mRNA levels in human and mouse TME; type: cell-based; conditions: human and mouse TME cocultures
# How it was run: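 Human system: SW480 cells cocultured with THP-1 cells. Mouse system: CT26 cells cocultured with RAW264.7 cells. Coculture induces the macrophages to differentiate into cancer-promoting cells, which are then treated with test compound. Chemokine receptor and CC/CXC chemokine mRNA levels were measured and compared with the control group. Data are mean ± SD from at least three independent replicates.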
# Parkin [4] = assay: Western blot, Parkin expression in SW480 cells; type: cell-based, human; conditions: SW480, 8 μM vs control
# How it was run: as §2
# Cyclin-D1 [5] = assay: Western blot, Cyclin-D1 expression in SW480 cells; type: cell-based, human; conditions: SW480, 8 μM
# How it was run: as §2
# [6] = system: cytokines (TGF-β, IL-10, and Arg-1); assay: Western blot, cytokine expression in the TME; type: cell-based; conditions: vs coculture
# How it was run: as §4
# SHP-2 [7] = biological target: T1, SHP-2; assay: Western blot, SHP-2 expression in SW480 cells; type: cell-based; conditions: SW480, 8 μM
# How it was run: as §2
# Parkin [8] = assay: Western blot, Parkin expression in CT26 cells; type: cell-based, mouse; conditions: CT26, 8 μM vs control
# How it was run: as §2
# p27 [9] = assay: Western blot, p27 expression in SW480 cells; type: cell-based, human; conditions: SW480, 8 μM vs control
# How it was run: as §2
# CDK1 [10] = biological target: CDK1 (Mus musculus, UniProt P11440); assay: Western blot, CDK1 expression in CT26 cells; type: cell-based; conditions: CT26, 8 μM
# How it was run: as §2
# CDK1 [11] = biological target: CDK1 (Homo sapiens, UniProt P06493); assay: Western blot, CDK1 expression in SW480 cells; type: cell-based; conditions: SW480, 8 μM
# How it was run: as §2
# THP-1 cell line = assay: MTT cytotoxicity, THP-1 cell line; type: cell-based, human; conditions: 0 to 8 μM, all concentrations
# How it was run: as §3
# p27 [12] = assay: Western blot, p27 expression in CT26 cells; type: cell-based, mouse; conditions: CT26, 8 μM vs control
# How it was run: as §2
# PI3K and Akt proteins = assay: Western blot, PI3K-Akt pathway in TAMs; type: cell-based
# How it was run: as §4
# PINK1 [13] = assay: Western blot, PINK1 expression in SW480 cells; type: cell-based, human; conditions: SW480, 8 μM vs control
# How it was run: as §2
# NCM460 cell line = assay: MTT cytotoxicity, normal colon epithelial cell line NCM460; type: cell-based, human
# How it was run: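 MTT viability in NCM460 normal human colon epithelial cells. Test compound and curcumin were each tested at 0, 5, 10, 20, 40 and 80 μM, diluted in medium from a 10 mmol/L DMSO stock, against a solvent control. Formazan was dissolved in DMSO and absorbance read. Toxicity was graded by USP classification. Data are mean ± SD, at least three independent replicates.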
# Cyclin-D1 [14] = assay: Western blot, Cyclin-D1 expression in CT26 cells; type: cell-based, mouse; conditions: CT26, 8 μM
# How it was run: as §2
# SHP-2 [15] = biological target: T2, SHP-2 (Mus musculus, UniProt P35235); assay: Western blot, SHP-2 in mouse TME; type: cell-based; conditions: CT26 cocultured with RAW264.7
# T2 sequence (P35235 1-593): T1 sequence (Q06124 1-593) with M450V, A550V, K590R
# How it was run: as §4
# Akt [16] = assay: Western blot, Akt expression in CT26 cells; type: cell-based, mouse; conditions: CT26, 8 μM
# How it was run: as §2
# SHP-2 [17] = biological target: T2, SHP-2; assay: Western blot, SHP-2 expression in CT26 cells; type: cell-based; conditions: CT26, 8 μM
# How it was run: as §2
# PI3K [18] = assay: Western blot, PI3K expression in CT26 cells; type: cell-based, mouse; conditions: CT26, 8 μM
# How it was run: as §2
# PI3K [19] = assay: Western blot, PI3K expression in SW480 cells; type: cell-based, human; conditions: SW480, 8 μM
# How it was run: as §2
# Akt [20] = assay: Western blot, Akt expression in SW480 cells; type: cell-based, human; conditions: SW480, 8 μM
# How it was run: as §2
# Sequence of CDK1 (Mus musculus, UniProt P11440) (P11440 whole entry): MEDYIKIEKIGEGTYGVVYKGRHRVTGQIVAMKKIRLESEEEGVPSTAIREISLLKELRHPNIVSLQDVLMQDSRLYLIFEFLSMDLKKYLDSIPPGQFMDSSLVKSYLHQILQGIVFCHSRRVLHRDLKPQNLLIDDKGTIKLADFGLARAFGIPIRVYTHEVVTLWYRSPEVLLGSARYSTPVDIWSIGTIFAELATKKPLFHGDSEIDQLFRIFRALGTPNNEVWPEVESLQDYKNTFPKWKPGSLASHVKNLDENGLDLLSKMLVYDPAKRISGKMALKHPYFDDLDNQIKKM
# Sequence of CDK1 (Homo sapiens, UniProt P06493) (P06493 whole entry): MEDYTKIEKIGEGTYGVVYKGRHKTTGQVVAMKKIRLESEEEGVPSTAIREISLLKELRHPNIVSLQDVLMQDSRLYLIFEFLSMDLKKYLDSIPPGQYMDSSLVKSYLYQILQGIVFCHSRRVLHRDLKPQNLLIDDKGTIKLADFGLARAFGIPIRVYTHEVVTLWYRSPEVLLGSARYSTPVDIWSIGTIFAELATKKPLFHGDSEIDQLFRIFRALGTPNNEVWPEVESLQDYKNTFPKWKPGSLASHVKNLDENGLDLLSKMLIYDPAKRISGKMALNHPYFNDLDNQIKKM
compound,measurement,setting,value
"COc1cc(/C=C/C(=O)/C(=C\C2=CC=C[CH]2[Fe][CH]2C=CC=C2)C(=O)/C=C/c2ccc(OC)c(OC)c2)ccc1O (stereo not shown) [Compound 3b, Cyclopenta-2,4-dien-1-yl(2-((1E,4E)-5(3,4-dimethoxyphenyl)-2-((E)-3-(4-hydroxy-3-methoxyphenyl)acryloyl)-3-oxopenta-1,4-dien-1-yl)cyclopenta-2,4-dien-1-yl)iron]",inhibition of SW480 cells compared with the CVB-D group,SW480 cell line,markedly superior
same,proliferative capacity of CT26 cells compared to the control group,CT26 cell line; 10 μM,significant differences
same,proliferative capacity of CT26 cells compared to the CVB-D group,"CT26 cell line; 10 μM, CVB-D 12 μM",no significant difference
"COc1ccc(/C=C/C(=O)C(=CC2=CC=C[CH]2[Fe][CH]2C=CC=C2)C(=O)/C=C/c2ccc(OC)c(OC)c2)cc1OC (stereo not shown) [Compound 3f, Cyclopenta-2,4-dien-1-yl(2-((E)-5(3,4-dimethoxyphenyl)-2-((E)-3-(3,4-dimethoxyphenyl)acryloyl)-3-oxopenta-1,4-dien-1-yl)cyclopenta-2,4-dien-1-yl)iron]",expression of PINK1 protein,PINK1 [1],significantly increased
same,"selectivity index (SI), IC50 normal cells / IC50 RKO",RKO cell line,162
same,cell viability of RAW264.7 cells,RAW264.7 cell line,~100%
same,inhibition rate on SHP-2 target in human TME,SHP-2 [2],65%
same,effect on CCL and CXCL subfamilies (mRNA),[3],able to inhibit
same,mRNA levels of CCR chemokine receptors,[3],significantly reduced
same,expression of Parkin protein,Parkin [4],significantly up-regulated
same,Cyclin-D1 protein expression inhibition rate,Cyclin-D1 [5],19%
same,"expression levels of cytokines (TGF-β, IL-10, Arg-1) in the TME",[6],significantly reduced
same,SHP-2 inhibition rate,SHP-2 [7],76%
same,expression of Parkin protein,Parkin [8],significantly increased
same,expression of p27 protein,p27 [9],significantly increased
same,CDK1 inhibition rate,CDK1 [10],20%
same,CDK1 inhibition rate,CDK1 [11],18%
same,cell viability of THP-1 cells,THP-1 cell line,~100%
same,expression of p27 protein,p27 [12],significantly increased
same,expression levels of PI3K and Akt proteins in both coculture systems,PI3K and Akt proteins,reduced
same,expression of PINK1 protein,PINK1 [13],significantly up-regulated
same,USP toxicity classification to normal colon epithelial cells,NCM460 cell line; NCM460,low toxic/nontoxic
same,viability of NCM460 cells,"NCM460 cell line; at all concentrations (0, 5, 10, 20, 40, 80 μM)",above 87%
same,inhibition of SW480 cells compared with the CVB-D group,SW480 cell line,markedly superior
same,"selectivity index (SI), IC50 normal cells / IC50 SW480",SW480 cell line; NCM460 vs SW480,250
same,concentration of strongest (optimal) inhibition,"SW480 cell line; SW480, tested 0-8 μM",8 µM
same,concentration at which significant inhibition begins,"SW480 cell line; SW480, vs control",4 µM
same,IC50,"SW480 cell line; read-out: IC50 against SW480 cells, SW480 cells, MTT",3710 nM
same,effect on Cyclin-D1 protein compared to SW480,Cyclin-D1 [14],stronger inhibitory effect
same,proliferative capacity of CT26 cells compared to the control group,CT26 cell line; 10 μM,significant differences
same,optimal inhibitory concentration,"CT26 cell line; CT26, tested 0-8 μM",8 µM
same,concentration at which an inhibitory effect is demonstrated,"CT26 cell line; CT26, vs control",3 µM
same,"selectivity index (SI), IC50 normal cells / IC50 CT26",CT26 cell line; NCM460 vs CT26,654
same,IC50,"CT26 cell line; read-out: IC50 against CT26 cells, CT26 cells, MTT",1420 nM
same,inhibition rate on SHP-2 target in mouse TME,SHP-2 [15],32%
same,Akt expression inhibition rate,Akt [16],50%
same,SHP-2 inhibition rate,SHP-2 [17],24%
same,PI3K expression inhibition rate,PI3K [18],15%
same,PI3K expression inhibition rate,PI3K [19],46%
same,Akt expression inhibition rate,Akt [20],48%

# — paper PMC11696753 (ACS Omega, 2024)
